Measurements published in publication PMC7156834 (Cancer Science, 2020).
Read-outs that look alike come from different tables or passages of the source. No end group written: not given here.

Key:
[1] = target: recombinant human survivin (Homo sapiens, UniProt O15392); assay: Saturation binding assay of peptides to recombinant survivin protein; details: QCM sensorgram, result in words
Procedure, shortened: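 Quartz crystal microbalance. Recombinant human survivin (40 μg/mL) amide-coupled to the gold electrode of the sensor chip, with the chip soaked in buffer. 8 μL aliquots of test peptide solutions (10–256 μmol L⁻¹ as injected) added sequentially to the cuvette. Frequency change monitored over time. Kd derived by kinetic analysis using a one-binding-site model.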

[2] = system: human serum albumin (HSA); assay: QCM response to human serum albumin-immobilized sensor chip; type: binding; details: QCM sensorgram, result in words
Procedure, shortened: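 Quartz crystal microbalance run with an HSA-immobilized sensor chip. Test compound added to the cuvette in successive portions, giving overall cuvette concentrations that start at 1 and 10 nmol L⁻¹. Frequency change recorded over time as the binding response.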

[3] = system: MCF‐10A cells; assay: Cell proliferation assay; type: cell-based, human; details: MTT, 1, 10 or 100 µmol L^−1, 48 h
Procedure, shortened: (§1)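 Cells treated 48 h with test compound at 1, 10 or 100 µmol L⁻¹, or with 1% DMSO solvent alone. Culture media: MIA PaCa-2 in low-glucose DMEM with 10% FBS; MCF-10A in DMEM/F-12 with 5% horse serum, EGF, insulin and hydrocortisone. MTT added for 4 h, then cells lysed in DMSO. OD read at 570 nm (650 nm correction). Viability expressed relative to DMSO-treated cells (100%). Mean ± SD, n = 5–6; Kruskal-Wallis test with Dunn's post hoc test.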

[4] = system: survivin in MDA‐MB‐231 cells; assay: Western blot of survivin protein expression, MDA-MB-231; type: cell-based, human; details: 10 or 40 μmol L^−1, 48 h, vs vehicle control, n = 3
[5] = system: survivin in MIA PaCa‐2 cells; assay: Western blot of survivin protein expression, MIA PaCa-2; type: cell-based, human; details: 40 µmol L^−1, 48 h, P = .366, without statistical significance, n = 3
[6] = system: cleaved caspase‐3 in MIA PaCa‐2 cells; assay: Western blot of cleaved caspase-3, MIA PaCa-2; type: cell-based, human; details: even at 10 µmol L^−1, 48 h, vs untreated cells, n = 3
[7] = system: MIA PaCa‐2 cells; assay: Flow cytometry, annexin V-FITC/PI apoptosis; type: cell-based, human; details: n = 3
[8] = system: MDA‐MB‐231 cells; assay: Cell proliferation assay; type: cell-based, human; details: MTT, different concentrations, 48 h
[9] = system: MIA PaCa‐2 cells; assay: Cell proliferation assay; type: cell-based, human; details: MTT, different concentrations, 48 h
Procedure, shortened: as §1

[10] = target: T1, recombinant human survivin (human, UniProt O15392); assay: quartz crystal microbalance
T1 sequence (O15392 whole entry): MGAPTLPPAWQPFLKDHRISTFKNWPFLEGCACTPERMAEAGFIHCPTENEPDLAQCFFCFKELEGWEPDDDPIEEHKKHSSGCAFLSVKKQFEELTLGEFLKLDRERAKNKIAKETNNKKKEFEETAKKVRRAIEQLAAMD

[11] = target: T1, recombinant human survivin; assay: quartz crystal microbalance; remark: listed apart in the source

Chain of recombinant human survivin (Homo sapiens, UniProt O15392) (O15392 whole entry): as above

CSCC[C@H](NC(=O)[C@H](CC(C)C)NC(=O)[C@H](CCCCN)NC(=O)[C@H](CCC(N)=O)NC(=O)[C@H](CC(=O)O)NC(=O)CCCCCNC(=O)[C@@H](CCCNC(=N)N)NC(=O)[C@@H](CCCNC(=N)N)NC(=O)[C@@H](CCCNC(=N)N)NC(=O)[C@@H](CCCNC(=N)N)NC(=O)[C@@H](CCCNC(=N)N)NC(=O)[C@@H](CCCNC(=N)N)NC(=O)[C@@H](CCCNC(=N)N)NC(=O)[C@@H](CCCNC(=N)N)NC(=O)[C@@H](CCCNC(=N)N)NC(C)=O)C(=O)N[C@@H](CCC(=O)O)C(=O)N[C@@H](Cc1ccccc1)C(N)=O [r9‐INC16‐22]
QCM response to survivin-immobilized sensor chip [1]: strongly responded to survivin in a dose‐dependent manner
QCM response to HSA-immobilized sensor chip [2]: no significant response
antiproliferative effect on MCF‐10A cells (in words) [3]: No marked antiproliferative effect
protein expression level of survivin in MDA‐MB‐231 cells [4]: Neither the treatment with r9‐INC16‐22 at a concentration of 10 μmol L^−1 nor at 40 μmol L^−1 showed any significant decrease
protein expression level of survivin in MIA PaCa‐2 cells [5]: apparently reduced the protein level
expression of cleaved caspase‐3 in MIA PaCa‐2 cells [6]: significantly increased
early apoptosis rate ([7]; MIA PaCa‐2, 10 μmol L^−1, 24 h): 52.4%
late apoptosis and necrosis rate ([7]; MIA PaCa‐2, 10 μmol L^−1, 24 h): 29.4%
early apoptosis rate ([7]; MIA PaCa‐2, 50 μmol L^−1, 24 h): 49.6%
late apoptosis and necrosis rate ([7]; MIA PaCa‐2, 50 μmol L^−1, 24 h): 44.2%

Ac-rrrrrrrrr-ahx-QLDMFKE-NH2 [r9‐scINC16‐22]
QCM response to survivin-immobilized sensor chip [1]: negligible response
antiproliferative effect on MDA‐MB‐231 cells (in words) [8]: no significant antiproliferative effect
antiproliferative effect on MIA PaCa‐2 cells (in words) [9]: no significant antiproliferative effect

B1: FITC-INC_(16-22) (peptide)
peptide: DQKLMEF
HELM: PEPTIDE1{[O=C1OC2(c3ccc(O)cc3Oc3cc(O)ccc32)c2ccc(NC(=S)[*:2])cc21].[O=C(CCCCCN[*:1])[*:2]].D.Q.K.L.M.E.F.[am]}$$$$V2.0
SMILES: CSCC[C@H](NC(=O)[C@H](CC(C)C)NC(=O)[C@H](CCCCN)NC(=O)[C@H](CCC(N)=O)NC(=O)[C@H](CC(=O)O)NC(=O)CCCCCNC(=S)Nc1ccc2c(c1)C(=O)OC21c2ccc(O)cc2Oc2cc(O)ccc21)C(=O)N[C@@H](CCC(=O)O)C(=O)N[C@@H](Cc1ccccc1)C(N)=O
Kd [10]: 66 nM

DQKLMEFLCNMDNKDLVWL-NH2 [INC_(16-34)]
Kd [10]: 160 nM

DQKLMEF-NH2 [INC_(16-22)]
Kd [11]: 91.4 nM

LVWLEEIQ-NH2 [INC_(31-38)]
Kd [11]: 108 nM

GPIHLLEL-NH2 [INC_(7-14)]
Kd [11]: 214 nM

EEAERMFTR-NH2 [INC_(39-47)]
Kd [11]: 135 nM

QLDMFKE-NH2 [scINC_(16-22)]
Kd [10]: > 300 nM

LCNMDNKD-NH2 [INC_(23-30)]
Kd [11]: 117 nM

DNKDLVWL-NH2 [INC_(27-34)]
Kd [11]: 255 nM

CDQKLMEF-NH2 [INC_(15-22)]
Kd [10]: 248 nM
